Measurements published in ChEMBL document CHEMBL3992547, “Antimicrobial activity of rhodanine-3-acetic acid derivatives” (Bioorg Med Chem, 2017).
Converted amounts (≈) assume the structure as drawn. The source made the active and inactive calls. The calls are words filed in the database; no cut-off is given here.

Columns and labels:
[1] = tested on: Mycobacterium tuberculosis; assay: Antimycobacterial activity against Mycobacterium tuberculosis H37Rv 331/88 measured after 14 days by micromethod; type: functional; details: H37Rv 331/88, 336 h
[2] = tested on: Mycobacterium tuberculosis; assay: Antimycobacterial activity against Mycobacterium tuberculosis H37Rv 331/88 measured after 21 days by micromethod; type: functional; details: H37Rv 331/88, 504 h
Mycobacterium avium [3] = assay: Antimycobacterial activity against Mycobacterium avium 330/88 measured after 14 days by micromethod; type: functional; details: 330/88, 336 h
Mycobacterium avium [4] = assay: Antimycobacterial activity against Mycobacterium avium 330/88 measured after 21 days by micromethod; type: functional; details: 330/88, 504 h
Mycobacterium kansasii [5] = assay: Antimycobacterial activity against Mycobacterium kansasii isolate 235/80 after 7 days by micromethod; type: functional; details: isolate 235/80, 168 h
Mycobacterium kansasii [6] = assay: Antimycobacterial activity against Mycobacterium kansasii isolate 235/80 after 14 days by micromethod; type: functional; details: isolate 235/80, 336 h
Mycobacterium kansasii [7] = assay: Antimycobacterial activity against Mycobacterium kansasii isolate 235/80 after 21 days by micromethod; type: functional; details: isolate 235/80, 504 h
Mycobacterium kansasii [8] = assay: Antimycobacterial activity against Mycobacterium kansasii isolate 6509/96 after 7 days by micromethod; type: functional; details: isolate 6509/96, 168 h
Mycobacterium kansasii [9] = assay: Antimycobacterial activity against Mycobacterium kansasii isolate 6509/96 after 14 days by micromethod; type: functional; details: isolate 6509/96, 336 h
Mycobacterium kansasii [10] = assay: Antimycobacterial activity against Mycobacterium kansasii isolate 6509/96 after 21 days by micromethod; type: functional; details: isolate 6509/96, 504 h
[11] = Solubility of the compound in Sula's semisynthetic medium up to 1 mM; type: physicochemical
Staphylococcus aureus [12] = assay: Antibacterial activity against Staphylococcus aureus CCM 4516/08 incubated for 24 hrs under dark condition by microdilution broth assay; type: functional; details: CCM 4516/08, 24 h
In short: (§1)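 Broth microdilution per M07-A07, modified, in Mueller-Hinton broth adjusted to pH 7.4 (±0.2). Inoculum is prepared in sterile water to McFarland 0.5 (1.5 × 10⁸ CFU/mL). Plates are incubated in the dark at 35 °C in humid air. MIC is read after 24 and 48 h as at least 95% growth reduction versus control (IC₉₅).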

Staphylococcus aureus [13] = assay: Antibacterial activity against Staphylococcus aureus CCM 4516/08 incubated for 48 hrs under dark condition by microdilution broth assay; type: functional; details: CCM 4516/08, 48 h; in short: as §1
Staphylococcus aureus [14] = assay: Antibacterial activity against methicillin-resistant Staphylococcus aureus H 5996/08 incubated for 24 hrs under dark condition by microdilution broth assay; type: functional; details: H 5996/08, 24 h
In short: (§2)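 Microdilution broth method modified per M07-A07, in Mueller-Hinton broth adjusted to pH 7.4 (±0.2). Inoculum made in sterile water to 0.5 McFarland (1.5 × 10⁸ CFU/mL). Plates incubated in the dark at 35 °C in a humid atmosphere, with reads at 24 and 48 h. MIC taken as at least 95% growth reduction (IC₉₅) versus control.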

Staphylococcus aureus [15] = assay: Antibacterial activity against methicillin-resistant Staphylococcus aureus H 5996/08 incubated for 48 hrs under dark condition by microdilution broth assay; type: functional; details: H 5996/08, 48 h; in short: as §2
[16] = tested on: Staphylococcus epidermidis; assay: Antibacterial activity against Staphylococcus epidermidis H 6966/08 incubated for 24 hrs under dark condition by microdilution broth assay; type: functional; details: H 6966/08, 24 h; in short: as §1
[17] = tested on: Staphylococcus epidermidis; assay: Antibacterial activity against Staphylococcus epidermidis H 6966/08 incubated for 48 hrs under dark condition by microdilution broth assay; type: functional; details: H 6966/08, 48 h; in short: as §1
Escherichia coli [18] = assay: Antibacterial activity against Escherichia coli CCM 4517 incubated for 24 hrs under dark condition by microdilution broth assay; type: functional; details: CCM 4517, 24 h; in short: as §1
Escherichia coli [19] = assay: Antibacterial activity against Escherichia coli CCM 4517 incubated for 48 hrs under dark condition by microdilution broth assay; type: functional; details: CCM 4517, 48 h; in short: as §1
Klebsiella pneumoniae [20] = assay: Antibacterial activity against Klebsiella pneumoniae D 11750/08 up to 500 uM incubated for 24 to 48 hrs under dark condition by microdilution broth assay; type: functional; in short: as §1
Klebsiella pneumoniae [21] = assay: Antibacterial activity against ESBL positive Klebsiella pneumoniae J 14368/08 up to 500 uM incubated for 24 to 48 hrs under dark condition by microdilution broth assay; type: functional; in short: as §1
Pseudomonas aeruginosa = assay: Antibacterial activity against Pseudomonas aeruginosa CCM 1961 up to 500 uM incubated for 24 to 48 hrs under dark condition by microdilution broth assay; type: functional; in short: as §1
Pichia kudriavzevii = assay: Antifungal activity against Candida krusei E28 after 24 to 48 hrs hrs by microdilution broth assay; type: functional
In short: (§3)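 Broth microdilution per CLSI M27-A3 and M38-A2 in RPMI 1640 with glutamine, buffered to pH 7.0 with MOPS. Compounds are diluted in DMSO. Final inoculum is 5 × 10³ CFU/mL for yeasts and 0.5–5 × 10⁴ CFU/mL for moulds. Plates are incubated in the dark at 35 °C in humid air and read visually and/or at 540 nm after 24 and 48 h. MIC is ≥80% growth reduction (IC₈₀) for yeasts and ≥50% (IC₅₀) for filamentous fungi.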

Lichtheimia corymbifera = assay: Antifungal activity against Absidia corymbifera 272 after 24 to 48 hrs hrs by microdilution broth assay; type: functional; in short: as §3
Enterococcus [22] = assay: Antibacterial activity against Enterococcus sp. J 14365/08 incubated for 24 hrs under dark condition by microdilution broth assay; details: J 14365/08, 24 h
Enterococcus [23] = assay: Antibacterial activity against Enterococcus sp. J 14365/08 incubated for 48 hrs under dark condition by microdilution broth assay; details: J 14365/08, 48 h

SMILES | MIC [1] [µM] | MIC [2] [µM] | MIC (Mycobacterium avium [3]) [µM] | MIC (Mycobacterium avium [4]) [µM] | MIC (Mycobacterium kansasii [5]) [µM] | MIC (Mycobacterium kansasii [6]) [µM] | MIC (Mycobacterium kansasii [7]) [µM] | MIC (Mycobacterium kansasii [8]) [µM] | MIC (Mycobacterium kansasii [9]) [µM] | MIC (Mycobacterium kansasii [10]) [µM] | solubility [11] | MIC95 (Staphylococcus aureus [12]) [µM] | MIC95 (Staphylococcus aureus [13]) [µM] | MIC95 (Staphylococcus aureus [14]) [µM] | MIC95 (Staphylococcus aureus [15]) [µM] | MIC95 [16] [µM] | MIC95 [17] [µM] | MIC95 (Escherichia coli [18]) [µM] | MIC95 (Escherichia coli [19]) [µM] | Activity (Klebsiella pneumoniae [20]) | further results
O=C(CN1C(=O)/C(=C/c2cc(Br)ccc2O)SC1=S)Nc1ccc(Cl)cc1 | 32 (≈ 15.5 µg/mL) | 62.5 (≈ 30.2 µg/mL) | 500 (≈ 242 µg/mL) | 500 (≈ 242 µg/mL) | 500 (≈ 242 µg/mL) | > 500 | > 500 | 125 (≈ 60.5 µg/mL) | 250 (≈ 121 µg/mL) | 500 (≈ 242 µg/mL) | Soluble | 500 (≈ 242 µg/mL) | 500 (≈ 242 µg/mL) | 500 (≈ 242 µg/mL) | 500 (≈ 242 µg/mL) | 500 (≈ 242 µg/mL) | 500 (≈ 242 µg/mL) | > 500 | > 500 | inactive | Activity (Klebsiella pneumoniae [21]): inactive; Activity (Pseudomonas aeruginosa): inactive; Activity (Pichia kudriavzevii): inactive; Activity (Lichtheimia corymbifera): inactive; MIC95 (Enterococcus [22]): 500 µM (≈ 242 µg/mL); MIC95 (Enterococcus [23]): 500 µM (≈ 242 µg/mL)
O=C(CN1C(=O)CSC1=S)Oc1ccccc1 | 1000 (≈ 267 µg/mL) | 1000 (≈ 267 µg/mL) | 1000 (≈ 267 µg/mL) | 1000 (≈ 267 µg/mL) | 500 (≈ 134 µg/mL) | 1000 (≈ 267 µg/mL) | 1000 (≈ 267 µg/mL) | 500 (≈ 134 µg/mL) | 1000 (≈ 267 µg/mL) | 1000 (≈ 267 µg/mL) | Soluble | > 125 | > 125 | > 125 | > 125 | > 125 | > 125 | > 125 | > 125 | inactive | Activity (Klebsiella pneumoniae [21]): inactive; Activity (Pseudomonas aeruginosa): inactive; Activity (Pichia kudriavzevii): inactive; Activity (Lichtheimia corymbifera): inactive; MIC95 (Enterococcus [22]): 125 µM (≈ 33.4 µg/mL); MIC95 (Enterococcus [23]): > 125 µM
O=C(CN1C(=O)CSC1=S)Nc1ccc([N+](=O)[O-])cc1 | 500 (≈ 156 µg/mL) | 500 (≈ 156 µg/mL) | 1000 (≈ 311 µg/mL) | 1000 (≈ 311 µg/mL) | 500 (≈ 156 µg/mL) | 500 (≈ 156 µg/mL) | 1000 (≈ 311 µg/mL) | 500 (≈ 156 µg/mL) | 500 (≈ 156 µg/mL) | 1000 (≈ 311 µg/mL) | Soluble | 500 (≈ 156 µg/mL) | 500 (≈ 156 µg/mL) | 500 (≈ 156 µg/mL) | 500 (≈ 156 µg/mL) | 250 (≈ 77.8 µg/mL) | 250 (≈ 77.8 µg/mL) | > 500 | > 500 | inactive | Activity (Klebsiella pneumoniae [21]): inactive; Activity (Pseudomonas aeruginosa): inactive; Activity (Pichia kudriavzevii): inactive; Activity (Lichtheimia corymbifera): inactive; MIC95 (Enterococcus [22]): 250 µM (≈ 77.8 µg/mL); MIC95 (Enterococcus [23]): 250 µM (≈ 77.8 µg/mL)
O=C(O)CN1C(=O)/C(=C/c2cc(Cl)ccc2O)SC1=S | 32 (≈ 10.6 µg/mL) | 62.5 (≈ 20.6 µg/mL) | 62.5 (≈ 20.6 µg/mL) | 62.5 (≈ 20.6 µg/mL) | 32 (≈ 10.6 µg/mL) | 62.5 (≈ 20.6 µg/mL) | 62.5 (≈ 20.6 µg/mL) | 32 (≈ 10.6 µg/mL) | 62.5 (≈ 20.6 µg/mL) | 125 (≈ 41.2 µg/mL) | Soluble | 250 (≈ 82.4 µg/mL) | 250 (≈ 82.4 µg/mL) | 125 (≈ 41.2 µg/mL) | 125 (≈ 41.2 µg/mL) | 62.5 (≈ 20.6 µg/mL) | 62.5 (≈ 20.6 µg/mL) | 500 (≈ 165 µg/mL) | > 500 | inactive | Activity (Klebsiella pneumoniae [21]): inactive; Activity (Pseudomonas aeruginosa): inactive; Activity (Pichia kudriavzevii): inactive; Activity (Lichtheimia corymbifera): inactive; MIC95 (Enterococcus [22]): 125 µM (≈ 41.2 µg/mL); MIC95 (Enterococcus [23]): 500 µM (≈ 165 µg/mL)
COc1ccc(OC(=O)CN2C(=O)CSC2=S)cc1 | 1000 (≈ 297 µg/mL) | 1000 (≈ 297 µg/mL) | 1000 (≈ 297 µg/mL) | 1000 (≈ 297 µg/mL) | 1000 (≈ 297 µg/mL) | 1000 (≈ 297 µg/mL) | 1000 (≈ 297 µg/mL) | 1000 (≈ 297 µg/mL) | 1000 (≈ 297 µg/mL) | 1000 (≈ 297 µg/mL) | Soluble | > 500 | > 500 | > 500 | > 500 | 500 (≈ 149 µg/mL) | > 500 | > 500 | > 500 | inactive | Activity (Klebsiella pneumoniae [21]): inactive; Activity (Pseudomonas aeruginosa): inactive; Activity (Pichia kudriavzevii): inactive; Activity (Lichtheimia corymbifera): inactive; MIC95 (Enterococcus [22]): 500 µM (≈ 149 µg/mL); MIC95 (Enterococcus [23]): > 500 µM
